Results collected from several papers.
Compare with care: the assays were run in different laboratories. In brackets after ≈: the same amount, converted by molar mass.
Organism: Mycobacterium tuberculosis
Effect on: microbial growth

SMILES	test	system	setting	endpoint	result
COc1c(N2CC3CCCN(C(=O)OCc4ccc([N+](=O)[O-])cc4)C3C2)c(F)cc2c(=O)c(C(=O)O)cn(C3CC3)c12 (centres unmarked)	–	H37RV	–	MIC	> 8 µM
CN[C@@H]1[C@H](O)[C@H](NC)[C@H]2O[C@@]3(O)C(=O)C[C@@H](C)O[C@H]3O[C@@H]2[C@H]1O	broth dilution	H37RV	7 days	MIC	100 mg/L
CCCCOc1ccc2nc3ccc(=O)cc-3oc2c1	–	–	7 days	MIC90	≤ 10 µM
CCOC(=O)C1=C(C)NC(=NNS(=O)(=O)c2ccccc2)NC1c1cn(-c2ccccc2)nc1-c1ccccc1 (centres unmarked)	resazurin	H37RV	–	MIC	44.6 to 45.8 µM
CC(=O)OCOc1ccc2nc3ccc(=O)cc-3oc2c1	–	–	7 days	MIC90	34 µM
CC[C@@H](CO)NCCN[C@@H](CC)CO	resazurin	H37RV	–	MIC	7.64 µM
CSCOc1ccc2nc3ccc(=O)cc-3oc2c1	–	–	7 days	MIC90	47 µM (≈ 12.8 µg/mL)
O=C1c2ccccc2NC(c2cc([N+](=O)[O-])ccc2O)N1/N=C/c1cc([N+](=O)[O-])ccc1O (centres unmarked)	–	ATCC25177 H37RA	14 days	MIC	64 mg/L
CC(C)/N=c1\cc2n(-c3ccc(Cl)cc3)c3ccccc3nc-2cc1Nc1ccc(Cl)cc1	–	–	7 days	MIC90	0.39 µM (≈ 0.185 µg/mL)
NNC(=O)c1ccncc1	resazurin	H37RV	0.212 µM	inhibition	44%
CCOC(=O)C1=C(C)NC(=S)NC1c1cn(-c2ccccc2)nc1-c1ccccc1 (centres unmarked)	resazurin	H37RV	–	MIC	59.7 µM
COc1c(N2CC3CCCNC3C2)c(F)cc2c(=O)c(C(=O)OCc3cnc([N+](=O)[O-])s3)cn(C3CC3)c12 (centres unmarked)	–	H37RV	–	MIC	0.25 µM
CCOC(=O)C1=C(C)NC(=O)NC1c1ccc([N+](=O)[O-])o1 (centres unmarked)	resazurin	H37RV	–	MIC	20.1 µM
O=C(O)c1cn(C2CC2)c2cc(N3CCNCC3)c(F)cc2c1=O	–	ATCC25177 H37RA	14 days	MIC	16 mg/L
